Compound activity from PubChem.
MC4R antag cAMP = antagonists of human melanocortin 4 receptor (MC4R). P32245. MC4R-expressing cells, MTII-stimulated cAMP, LANCE TR-FRET. inhibition, % at 6.5 µM. 360,000 compounds, 0.48% hits. AID 540295;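 active = inhibition above its plate's cutoff, the mean of tested wells on that plate plus 3 SD, cut at about 29% in these data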;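 also: 0% = Melanotan II alone and 100% = Melanotan II plus saturating MCL0020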
Target sequence (P32245 whole entry, looked up): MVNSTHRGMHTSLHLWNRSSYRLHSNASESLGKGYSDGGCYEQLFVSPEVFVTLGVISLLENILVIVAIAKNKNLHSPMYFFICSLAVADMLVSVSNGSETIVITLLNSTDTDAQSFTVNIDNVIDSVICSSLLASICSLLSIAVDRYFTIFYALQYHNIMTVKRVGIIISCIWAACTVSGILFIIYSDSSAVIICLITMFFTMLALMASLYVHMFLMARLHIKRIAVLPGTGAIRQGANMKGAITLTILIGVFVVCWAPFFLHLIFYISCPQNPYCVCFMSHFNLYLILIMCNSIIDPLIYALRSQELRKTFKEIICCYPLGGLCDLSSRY
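Assay system: U2OS-MC4R stable cell line; Also added: Melanotan II; Technique: Eu-cAMP/anti-cAMP TR-FRET, emission 671 nm; Times: 30-min compound, 1-h challenge, 1-h detection, room temperature.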
GalR3 antag = human GalR3 antagonism; HEK293 GalR3-CNG cAMP membrane potential fluorescence; galR3 body fused to GalR1 C-terminus; 360,000 compounds, 0.44% hits; O60755; inhibition, % at 3 µM;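 active = inhibition above the screen-wide average plus 3 SD, cut at about 13% in these data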;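 also: forskolin and galanin both at EC90 stimulate the cells; cAMP rise reported by CNG channel membrane potential dye signal; 0% = forskolin plus galanin with DMSO and 100% = forskolin alone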
Target sequence (O60755 1-299 limits assumed): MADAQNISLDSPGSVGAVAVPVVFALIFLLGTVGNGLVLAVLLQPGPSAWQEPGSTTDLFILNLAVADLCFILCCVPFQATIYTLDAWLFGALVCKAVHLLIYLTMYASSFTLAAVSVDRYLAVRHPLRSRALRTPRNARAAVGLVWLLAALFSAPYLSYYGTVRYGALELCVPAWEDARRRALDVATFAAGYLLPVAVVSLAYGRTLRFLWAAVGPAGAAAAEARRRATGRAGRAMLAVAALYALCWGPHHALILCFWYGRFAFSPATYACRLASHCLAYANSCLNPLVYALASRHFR
MC4R barr agon = agonists of human melanocortin 4 receptor (MC4R) beta-arrestin; P32245; U2OS MC4R beta-arrestin complementation, luminescence; percent of melanotan II response, DMSO zero; activation, % at 8.9 µM; 360,000 compounds, 0.98% hits; AID 540308;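 active = activation above a per-plate cutoff, the mean activation of sample wells on that plate plus 3 SD, cut at about 8% in these data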
Calb FLC = affects C. albicans growth with fluconazole. C. albicans CaCi-2 + fluconazole, Alamar Blue growth, 48 h. growth inhibition, % (test concentration not listed). 300,000 compounds, 0.57% hits. AID 1979;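 active = growth inhibition above about 58% in most replicates, limit read from the data, passing the limit was not always enough; inconclusive = exactly half the replicates above a set limit; inactive = most replicates below a set limit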;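 also: all wells also contain fluconazole at 8 µg/ml as a sub-toxic cotreatment; 0% = median of DMSO wells and 100% = median of geldanamycin control wells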
H9c2 TAG inh = reduces triacylglycerol accumulation in H9c2 cells. AID 651582. inhibition, % at 12.5 µM. 230,000 compounds, 0.66% hits. Nile Red lipid (TAG) fluorescence; cells loaded with 200 µM oleic acid;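 active = pattern-corrected inhibition of lipid staining of at least 50% with the nuclear-stain viability signal not falling by more than 50%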;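 also: 0% = DMSO wells and 100% = triacsin C control wells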
Efflux pump mplx = antifungal efflux pump inhibition, Nile Red retention | AID 485275 | S. cerevisiae Candida pump triplex | inhibition, % at 10 µM | 330,000 compounds, 0.44% hits;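 active = plate passing quality check with inhibition over a set limit, or well fluorescence over plate mean plus 4 SD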;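 also: Nile Red retained in pooled yeast measured as flow cytometry median fluorescence; 0% = buffer negative control and 100% = Enniatin B positive control; higher means more Nile Red kept so more efflux inhibition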
Starred values were filed as active, the others as inactive; ? = inconclusive; / = no result shown. Most compounds without a hit are left out; they make up all but 2.9% or so of the library.

SMILES	MC4R antag cAMP	GalR3 antag	MC4R barr agon	Calb FLC	H9c2 TAG inh	Efflux pump mplx
COC1=CC(=O)C(O)=C(CCCCCCC/C=C/CCCCCCCC2=C(O)C(=O)C=C(OC)C2=O)C1=O	0.1	/	0.6	81.3*	/	0.1
CCN(C)C1CN(Cc2cn(Cc3ccc(Cl)cc3)nn2)S(=O)(=O)C1 (configuration not stated)	/	-4.3	/	/	/	/
COc1ccc(-c2csc(NC(=O)c3ccccc3F)n2)cc1	4.8	-9.0	0.7	3.7	-10.5	-0.1
CCOC(=O)Cc1csc(NC(=O)c2ccc3ncsc3c2)n1	-2.1	0.8	0.8	116.3*	-15.5	0.2
OC(CNCC1CCCO1)Cn1c2ccc(Cl)cc2c2cc(Cl)ccc21 (configuration not stated)	-7.4	-3.6	8.9*	69.0	44.5	0.0
S=c1[nH]nc(-c2cccs2)n1/N=C/c1cn(-c2ccccc2)nc1-c1ccccc1	18.9	3.4	9.4*	16.3	12.0	-0.1
CCOC(=O)c1cc(=O)nc(N)s1	13.2	0.4	-2.5	/	2.7	/
CN1CCN(C(=S)c2cn(Cc3cccc(F)c3)c3ccccc23)CC1	-3.5	-3.1	-2.1	14.9	-17.1	-0.3
Clc1cccc(-c2cc3nc4c(c(N5CCN(c6cnccn6)CC5)n3n2)CCCC4)c1	-1.5	-3.2	-2.2	-3.0	62.4*	0.3
COc1ccc2nc(C)cc(N/N=C/c3ccc(F)cc3)c2c1	8.6	-7.0	9.2*	-15.9	136.3	0.0
O=C(COC(=O)Cc1cccc(C(F)(F)F)c1)NC1CC1	12.5	-6.5	0.0	7.4	-10.5	0.1
CC1=C(C(=O)OC2CCCCC2)C(c2ccccc2Br)NC(=O)N1 (configuration not stated)	7.9	-3.4	8.2*	22.8	/	0.0
Cc1cc(NC(=O)CSc2nc3cc(C)c(C)cc3cc2C)no1	21.8	-6.7	0.3	-2.4	/	0.2
Cc1ccccc1OCC(=O)Nc1cccc(Cl)c1C	3.8	-5.7	8.6*	-6.1	-19.6	0.0
O=C(CCS(=O)(=O)Cc1ccccc1)Nc1nnc(C(F)(F)F)s1	24.6	-3.6	-0.6	82.9*	/	0.0
Cc1ccc(-c2nc(-c3cccnc3)no2)c(C)c1	-3.7	-1.9	4.3	95.3*	24.6	0.1
Cc1ccc(S(=O)(=O)CC(C)N2CCOCC2)c(S(=O)(=O)CC(C)N2CCOCC2)c1 (configuration not stated)	-3.6	-5.5	1.6	103.0*	/	-0.1
Cc1c(Cl)ccc(S(=O)(=O)Nc2cccnc2)c1Cl	0.1	-11.0	-0.5	76.8*	/	0.0
COc1ccc2[nH]c3c(c2c1)CCN1C(=O)C(CC(=O)NCCCN(C)C)C[C@H](C(=O)N2CCCCC2)[C@@]31CCc1ccccc1 (some centres not stated)	5.7	-3.2	-0.4	/	13.4	-0.3
C(=C\c1ccco1)/C1=NN(c2ccccc2)C(c2ccco2)C1 (configuration not stated)	2.4	/	-1.3	-10.9	3.0	1.4*
Cc1ccc2nsnc2c1NC(=O)COc1ccccc1F	18.3	-4.2	-1.8	113.9*	-27.0	0.2
CC(=O)O[C@H]1C(=O)[C@@]2(C)[C@H]([C@H](OC(=O)c3ccccc3)[C@]3(O)C[C@H](OC(=O)[C@H](O)[C@@H](NC(=O)c4ccccc4)c4ccccc4)C(C)=C1C3(C)C)[C@]1(OC(C)=O)CO[C@@H]1C[C@@H]2O	-3.9	/	-0.8	/	56.0*	0.1
CCOC(=O)c1c(NC(=O)Cn2nc(C(=O)O)c3ccccc3c2=O)sc(C)c1C	-1.6	-4.6	9.0*	-0.4	5.1	-0.1
Brc1ccc2ncnc(NCc3ccccc3)c2c1	10.9	-6.4	-1.2	-1.6	-32.1	-0.1
COc1ccc(CCNC(=O)C(NC(=O)OCc2ccccc2)C(C)C)cc1OC (configuration not stated)	-4.5	-6.1	-1.3	-2.4	-2.0	-0.1
SMILES	MC4R antag cAMP	GalR3 antag	MC4R barr agon	Calb FLC	H9c2 TAG inh	Efflux pump mplx
Cc1ccc2c(c1)Oc1ccc(NC(=O)CCl)cc1C(=O)N2	-39.6	-5.3	-1.7	38.0	55.8*	-0.1
COc1ccc(CNCCC(c2ccc(OC(C)C)cc2)c2ccccc2OC)cc1OC (configuration not stated)	5.1	-10.1	4.9	2.6	/	0.0
CCOc1ccccc1NC(=O)c1ccc(OCC)c([N+](=O)[O-])c1	4.8	-2.3	-1.1	-5.6	/	0.1
COC(=O)C1=NN(C(=O)c2ccc(Cl)cc2)C(O)(c2ccccc2)C1 (configuration not stated)	2.8	2.7	1.2	59.5*	/	0.0
CCOC(=O)C(Cc1c[nH]c2cc([N+](=O)[O-])ccc12)(NC(C)=O)C(=O)OCC	1.4	0.7	0.4	/	-15.8	/
O=NN(CC(=O)NNc1ccccc1)CC(=O)NNc1ccccc1	/	-5.5	/	/	/	/
Nc1ncnc2c1ncn2[C@@H]1O[C@H](C(=O)N[C@H]2c3ccccc3C[C@H]2OC=O)[C@@H](O)[C@H]1O	/	-2.3	/	/	/	/
O=C(NC1CCCCC1)C(c1cccnc1)N(C(=O)CCl)c1cccc(Cl)c1 (configuration not stated)	4.2	-1.7	13.2*	-2.2	/	0.1
Cc1ccccc1-c1cc2nc(Oc3cccc(F)c3)n(C)c(=O)c2s1	6.2	-8.6	5.9	/	-28.5	/
Cc1ccc(N=Cc2cc(Cc3ccccc3Cl)cc([N+](=O)[O-])c2O)c(O)c1	-3.3	/	5.9	109.0*	-4.1	0.1
COc1ccc(/C(C)=N/Nc2cccc(C(=O)O)c2)cc1OC	0.2	-3.8	-1.9	-2.7	25.4	0.0
CCOc1ccc(/C=C/C2=CC(C)(C)NC(=S)N2)cc1	3.3	-4.3	-1.9	109.8*	-0.2	-0.1
Cc1ccc(N(CN2CCCC2=O)C(=O)c2ccccc2)cc1	5.7	3.0	-2.6	?	7.0	-0.1
O=C(Nc1cc(C(F)(F)F)cc(C(F)(F)F)c1)c1ccc(Cn2cc(C(F)(F)F)ccc2=O)cc1	3.1	-5.3	8.4*	1.4	/	0.2
NC(N)=N/N=C/c1ccc(OCc2ccccc2)c(OCc2ccccc2)c1	7.9	6.1	6.1	28.0	/	-0.1
Cc1ccc2nc(-c3cccc(Br)c3)c(Cc3ccsc3)n2c1	/	-6.1	/	/	/	/
CCOC(=O)N1CCN(Cc2cc(Cl)c3cccnc3c2O)CC1	/	11.8	/	116.1*	/	0.1
O=C(Nc1nnc(SCc2ccc(F)cc2)s1)c1ccccn1	-4.7	-0.5	-2.1	103.1*	16.5	/
CCc1nc2ccc(C(=O)N(C)CCN(C)C)cn2c1N(C)Cc1cc2ccccc2s1	-4.9	-8.2	-1.7	/	7.0	/
O=C(Cc1c(Cl)cccc1Cl)NCCc1ccc(Cl)cc1	3.1	-7.0	9.3*	-13.7	/	0.1
N#C/C(=C\c1ccco1)C(=O)NCc1ccccc1	6.5	/	-1.8	-22.8	/	0.1
Cc1ccc(NCc2ccc(O)c3ncccc23)cc1	-2.3	-7.2	-3.0	64.2*	-3.8	-0.2
